Bioassay records as filed in PubChem BioAssay.
Cav32 inh: Cav3.2 calcium influx blockers – cell-based, Fluo-4 calcium fluorescence, FDSS, MLSMR library, primary screen. Voltage-dependent T-type calcium channel subunit alpha-1H (Homo sapiens), O95180. B-score at 10 µM. Cav3.2-expressing cells; active compounds read low. 100,000 tested, 4% active. AID 449739, 2010;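 active = single-dose well whose peak fluorescence ratio is a statistical outlier from its plate by either plate-standardised score or position-corrected B-score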
hDAT+cocaine: changed hDAT dopamine uptake under cocaine IC80, either direction, primary screen, cocaine antagonist project, cell-based, LLC-PK1 hDAT, [14C]-dopamine uptake, MLSMR; B-score at 10 µM; AID 449768, 2010; 110,000 tested, 1.3% active; LLC-PK1 hDAT cells, [14C]-dopamine uptake with cocaine IC80; actives deviate in either direction;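 active = Z score or B-score, a plate-position-corrected score, falls beyond the plate's 99.7% confidence bounds, in either direction; inactive = both scores lie inside the 99.7% bounds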;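 note: scored against the spread of the other compound wells on the same plate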
Target sequence (Q01959 whole entry, looked up): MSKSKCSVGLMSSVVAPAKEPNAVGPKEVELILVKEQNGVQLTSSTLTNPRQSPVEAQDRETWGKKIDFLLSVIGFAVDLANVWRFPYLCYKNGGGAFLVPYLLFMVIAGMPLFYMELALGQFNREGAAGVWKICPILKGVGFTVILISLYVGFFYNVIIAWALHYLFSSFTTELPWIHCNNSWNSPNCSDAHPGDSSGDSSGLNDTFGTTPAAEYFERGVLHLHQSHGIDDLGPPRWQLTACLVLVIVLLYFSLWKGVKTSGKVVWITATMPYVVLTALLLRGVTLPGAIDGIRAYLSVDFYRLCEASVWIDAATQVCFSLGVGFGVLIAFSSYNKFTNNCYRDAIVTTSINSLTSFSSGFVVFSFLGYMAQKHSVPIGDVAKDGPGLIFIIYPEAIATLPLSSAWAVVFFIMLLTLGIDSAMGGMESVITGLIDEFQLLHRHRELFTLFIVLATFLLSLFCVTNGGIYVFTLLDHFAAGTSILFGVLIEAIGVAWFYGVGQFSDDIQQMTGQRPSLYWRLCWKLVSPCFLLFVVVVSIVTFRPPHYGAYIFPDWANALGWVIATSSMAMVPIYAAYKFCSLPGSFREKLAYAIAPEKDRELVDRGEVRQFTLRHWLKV
Measles CPE: compounds protecting cells from measles virus cytopathic effect, primary screen, measles RdRp inhibitor project, single point, MLSMR library, absorbance. Measles virus-infected cells, CPE protection. 140,000 tested, 1.5% active. protection (pct of control), % at 4 µM; in the data active = protection mostly above about 24%, no sharp cut-off; inactive = mostly below about 26%
Rev-RRE block: HIV-1 Rev-RRE binding inhibitors, primary screen, biochemical, FRET, protein-RNA interaction; AID 704, 2007; 97,000 tested, 0.79% active; Rev peptide-RRE RNA binding; inhibition, % at 8 µM;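 active = inhibition above the screen-wide mean plus 3 SD, cut at about 35% in these data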;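 note: 0% = median DMSO wells and 100% = median Neomycin B control wells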
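Test system: Cy5-tagged RRE RNA duplex with fluorescein-tagged Rev peptide | Read-out: % inhibition of FRET ratio versus controls | Probe or stimulus: Labelled Rev peptide | Incubation: 5 min RNA-compound premix plus 15 min binding step, 25 °C | Technique: FRET fluorescence readout | Benchmarks: DMSO low control, neomycin B high control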
Phagocytosis inh: inhibitors of macrophage phagocytosis, primary screen, imaging, J774A.1 cells, IgG beads. inhibition, % at 5 µM. 110,000 tested, 0.07% active. AID 1029, 2008. J774A.1 macrophage IgG-bead phagocytosis;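 active = inhibition above the mean of the plate negative controls plus 5 SD, cut at about 13% in these data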;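 note: phagocytic index as fraction of beads internalized from green versus red external bead signal; plate controls were DMSO negative control for no effect and cytochalasin-D positive control for full effect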
Pyk2 oligo antag: antagonists of Pyk2 self-association, primary screen, Q293 cells, FERM NanoBiT luminescence, HTS | active compounds read low | AID 1347419, 2020 | 99,000 tested, 0.83% active | Protein-tyrosine kinase 2-beta (Homo sapiens), Q14289 | z-score (the deposit names both 25 µM and 10 µM);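 active = Z-score of -3 or lower, scaled per plate to the spread of control and sample wells; inactive = z-score above -3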;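 note: negative z-score means lost luminescence so less FERM oligomerization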
* = called active by the depositor; . = no result shown. Compounds with a hit are over-represented: about 5.9% of the library has one in this group of screens.

SMILES	Cav32 inh	hDAT+cocaine	Measles CPE	Rev-RRE block	Phagocytosis inh	Pyk2 oligo antag
Cc1cc(C(=O)c2ccc(C(C)(C)C)cc2)c(NC(=O)CCl)s1	.	.	4.9	.	-5.0	.
O=C(CCc1nc2ccccc2[nH]c1=O)OCC(=O)c1ccc(Cl)cc1	0.396	0.46	36.2*	3.7	.	-0.51
Cc1ccc(CC2SC(=O)NC2=O)cc1Cl (configuration not stated)	-0.56	-0.553	10.2	.	.	2.24
COc1ccc(C(=O)Oc2c(C)occc2=O)cc1OC	-0.119	-0.669	48.4*	11.2	-2.4	0.14
O=C(Cc1ccccc1)NC(NCCc1ccccc1)C(Cl)(Cl)Cl (configuration not stated)	-10*	-1.12	4.9	9.7	.	-0.53
CCOC(=O)c1cnc(-n2nc(C)cc2C)nc1NC(C)c1ccccc1 (configuration not stated)	-8.81*	-0.233	5.8	.	.	-2.76
CCOc1ccc(OCCOCCNCCOC)cc1	.	.	8.0	.	.	.
Cc1ccccc1C(=O)NNC(=S)NC(=O)COc1ccccc1	-3.32	-0.752	3.7	8.3	0.3	1.85
COC(=O)CSc1nc2ccc(C)cc2[nH]1	0.879	0.0394	2.9	0.2	.	0.2
Cc1sc2nc(CSc3cccc(C(F)(F)F)c3)[nH]c(=O)c2c1C	.	.	12.7	.	-3.8	.
CCOc1ccccc1C1C(C#N)=C(N)Oc2cc(N)ccc21 (configuration not stated)	0.132	-0.116	33.6	5.2	2.3	-2.11
Cc1ccnc(NC(NC(=O)C(C)C)(C(F)(F)F)C(F)(F)F)c1	.	.	11.4	.	1.5	.
CC1(c2nnc(-c3cccc(Cl)c3)o2)CC(c2ccc(Br)cc2)=NO1 (configuration not stated)	-0.752	-0.787	.	.	.	.
CCOc1ccc(N2CC(C(=O)Nc3ccc(F)cc3F)CC2=O)cc1 (configuration not stated)	-1.3	-1.08	8.8	-1.1	3.3	0.65
CCCCCC(=O)Nc1cccc(C2=NOC3(C2)C[C@@H](C(N)=O)N(C(=O)CC(c2ccccc2)c2ccccc2)C3)c1 (some centres not stated)	-1.77	0.00991	.	.	.	.
O=C(O)c1ccc(CSc2nc(-c3ccc(Cl)cc3)cc(C(F)(F)F)n2)cc1	-0.877	1.76	1.8	1.9	-0.9	-0.54
COc1ccc(C2C=C(c3ccc(Br)s3)Nc3ncnn32)cc1OC (configuration not stated)	-8.74*	-0.0519	7.1	.	-0.7	.
C=CCn1c(SCC(=O)c2cc(C)n(CCOC)c2C)nc2sc(C)c(C)c2c1=O	0.927	0.0291	41.7*	-1.0	0.4	-0.3
CCOC(=O)c1c(-c2ccccc2)csc1NC(=O)c1cc(S(=O)(=O)N2CCOCC2)ccc1C	.	.	3.3	.	-15.8	.
Cn1c(=O)oc2cc(S(=O)(=O)Nc3ccc4c(c3)OCCO4)ccc21	0.647	-0.0781	23.9	38.3*	0.0	1.6
COc1cccc(C(=O)N(Cc2nc(-c3cccc(C)c3)no2)C(C)C)c1OC	-5.76*	-0.0138	6.2	6.4	1.0	-2.04
CCCCN(CC)Cc1ccc(CNC(=O)Nc2ccccc2)o1	0.963	-2.53*	16.0	4.8	1.3	2.57
COC1(OC)C(/C=C/c2ccc(Cl)cc2)C(C#N)(C#N)C1(OC)OC (configuration not stated)	-1.4	-0.0154	4.7	5.1	.	-1.27
COc1cc2cc(CN(Cc3cccs3)C(=S)Nc3ccc(C)cc3)c(=O)[nH]c2cc1OC	.	.	30.4*	.	0.0	.
COc1ccc(CC(=O)c2ccc(O)cc2O)cc1	-0.615	-0.0393	.	.	.	.
SMILES	Cav32 inh	hDAT+cocaine	Measles CPE	Rev-RRE block	Phagocytosis inh	Pyk2 oligo antag
COc1ccc(-c2nc3c4c(ncn3n2)-c2ccccc2CC42CCCC2)cc1	.	.	0.8	.	-7.5	.
O=C(NCc1ccccc1Cl)c1ccccc1Oc1ccccc1	.	.	24.1	.	-5.5	.
COC(=O)C(NC(=O)c1ccc(Cl)cc1)(Nc1nc(C)cs1)C(F)(F)F (configuration not stated)	-2.98	1.6	2.9	6.7	.	0.25
c1cnc2c(C3NCCc4c3[nH]c3ccccc43)cccc2c1 (configuration not stated)	-0.0869	1.8	.	.	.	.
COc1ccc(SCC(=O)c2cc(C)c(OC(=S)N(C)C)c(C)c2)cc1	-4.54*	0.893	32.1	16.8	-0.2	-0.53
CN(c1ccccc1)c1cc(=O)[nH]c(=O)[nH]1	.	.	8.8	.	-4.6	.
c1ccc(-c2cn3c(n2)-c2ccccc2C3)cc1	.	.	6.2	.	1.0	0.35
CC(C)(C)OC(=O)NCCCCCNC(=O)c1[nH]cnc1C(=O)N[C@@H](CCCCNC(=O)OC(C)(C)C)C(=O)OC(C)(C)C	-2.66*	1.76	.	.	.	.
Cn1nc(-c2ccc(Cl)cc2)nc2c(=O)n(C)c(=O)nc1-2	-2.64	-4.45*	4.3	26.3	.	.
CC1(C)Cc2c(sc3c2c(=N)n(Cc2ccco2)c(=O)n3CC(=O)Nc2ccc(Cl)cc2)CO1	-1.22	2.04*	.	.	-0.4	-0.12
C[C@@H](C(=O)Nc1ccc2ccccc2c1)[C@@H]1C[C@@]1(C)[C@@H](NC(=O)c1ccccc1)c1ccccc1	-3.92*	1.17	6.4	.	.	.
O=C(CSc1nc(N2CCCCC2)nc(N2CCCCC2)n1)c1ccccc1	-4.22*	-0.124	4.8	7.4	-2.2	-0.99
O=C(CCSc1nc(-c2ccco2)cc(C(F)(F)F)n1)Nc1ccc2c(c1)OCO2	-5.74*	-0.396	.	15.2	0.0	0.24
Cc1ccc(Cl)cc1-c1ccc(C=Nc2ccc(N3CCOCC3)cc2)o1	.	.	60.2*	.	-7.7	.
O=C(Cc1ccccc1)NNC(=S)Nc1ccc(Cl)cc1	.	.	19.4*	.	-5.4	.
CC(C)c1ccc(/C=N/NC(=O)c2c(Cl)cnn2C)cc1	.	.	9.7	.	-1.9	.
